Paper PMC3085959 (Journal of medicinal chemistry, 2011)
“Also recorded” adds a separate entry of the source.

Tests used:
[1] = tested on: rats; assay: Rat forced swim test; format: in vivo; settings: 10 mg/kg i.p., sub-chronic, 1 h before test, compared to vehicle
Summary of the method: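 Male Sprague-Dawley rats (200–225 g), naive, used once, tested in cylinders of 24–25 °C water, 22 cm deep. A 15 min pretest was followed 24 h later by a 5 min test. Dosing was i.p. in 10% β-hydroxypropyl cyclodextrin (2 mL/kg), 15 min after pretest and 1 h before test. Imipramine 15 mg/kg was the reference. Blinded video immobility scoring, one-way ANOVA.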

[2] = tested on: cloned human dopamine receptor subtypes, serotonin receptor subtypes, alpha-adrenergic receptors, and opioid receptors; assay: CNS receptor screening, NIMH PDSP primary binding assays; settings: 10 μM
[3] = biological target: dopamine transporter (DAT) (Rattus norvegicus, UniProt P23977); assay: Inhibition of [3H]dopamine uptake by DAT in rat striatum; format: biochemical
Chain of dopamine transporter (DAT) (P23977 whole entry): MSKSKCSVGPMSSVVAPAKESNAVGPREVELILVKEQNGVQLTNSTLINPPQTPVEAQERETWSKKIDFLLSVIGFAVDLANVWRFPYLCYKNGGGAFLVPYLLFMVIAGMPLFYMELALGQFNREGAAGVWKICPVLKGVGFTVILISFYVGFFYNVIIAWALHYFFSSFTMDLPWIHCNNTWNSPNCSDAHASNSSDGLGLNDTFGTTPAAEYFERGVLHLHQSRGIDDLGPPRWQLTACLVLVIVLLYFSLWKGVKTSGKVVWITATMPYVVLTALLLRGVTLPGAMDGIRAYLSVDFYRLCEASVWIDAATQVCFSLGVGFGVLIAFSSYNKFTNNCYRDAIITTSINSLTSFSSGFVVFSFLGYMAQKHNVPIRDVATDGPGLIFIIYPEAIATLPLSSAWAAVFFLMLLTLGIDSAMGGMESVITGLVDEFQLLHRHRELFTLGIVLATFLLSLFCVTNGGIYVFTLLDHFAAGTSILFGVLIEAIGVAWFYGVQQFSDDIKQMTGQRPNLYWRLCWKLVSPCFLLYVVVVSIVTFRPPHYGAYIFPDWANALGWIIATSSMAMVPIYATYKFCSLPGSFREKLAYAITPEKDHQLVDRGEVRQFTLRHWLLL

[4] = biological target: serotonin transporter (SERT) (Rattus norvegicus, UniProt P31652); assay: Inhibition of [3H]serotonin uptake by SERT in rat cerebral cortex; format: biochemical
Chain of serotonin transporter (SERT) (P31652 whole entry): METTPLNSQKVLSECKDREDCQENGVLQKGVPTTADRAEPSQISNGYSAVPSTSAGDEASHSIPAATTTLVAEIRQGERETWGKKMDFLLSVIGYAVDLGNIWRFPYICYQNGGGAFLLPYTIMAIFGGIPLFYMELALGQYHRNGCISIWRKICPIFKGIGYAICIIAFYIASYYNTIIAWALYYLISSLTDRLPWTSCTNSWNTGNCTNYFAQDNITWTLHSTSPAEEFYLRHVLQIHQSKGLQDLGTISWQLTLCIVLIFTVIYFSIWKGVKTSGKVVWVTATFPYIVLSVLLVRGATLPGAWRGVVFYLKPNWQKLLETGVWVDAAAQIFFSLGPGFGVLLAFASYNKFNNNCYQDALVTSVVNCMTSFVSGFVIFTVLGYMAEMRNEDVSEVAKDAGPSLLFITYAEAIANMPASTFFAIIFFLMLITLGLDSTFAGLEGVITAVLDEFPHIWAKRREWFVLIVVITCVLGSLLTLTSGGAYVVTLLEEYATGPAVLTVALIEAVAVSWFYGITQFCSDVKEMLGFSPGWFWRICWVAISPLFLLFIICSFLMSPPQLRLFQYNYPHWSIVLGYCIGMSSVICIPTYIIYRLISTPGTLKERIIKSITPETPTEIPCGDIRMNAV

Structure (SMILES)	Effect on duration of immobility in the forced swimming test [1]	Inhibition in CNS receptor screening, majority of the receptor target sites [2]	Inhibition in CNS receptor screening, a few other target sites ([2]; only marginally so in some cases)	Ki [3]	Ki [4]
Oc1cccc(CN[C@H]2CC[C@@H](C(c3ccccc3)c3ccccc3)OC2)c1 [Compound 10f, 3-((((3S,6S)-6-benzhydryltetrahydro-2H-pyran-3-yl)amino)methyl)phenol]	significant reduction of immobility; also recorded: high efficacy in reducing immobility; also recorded: more efficacious than imipramine	less than 50%	greater than 50%	–	–
c1ccc(C(c2ccccc2)[C@@H]2CC[C@H](NCc3cccs3)CO2)cc1 [Compound 10g, (3S,6S)-6-benzhydryl-N-(thiophen-2-ylmethyl)tetrahydro-2H-pyran-3-amine]	–	–	–	15.9 nM	12.9 nM
